Experimental data published in PMC8286830 (Biochemical Journal, 2021).
Entries after “also recorded” stand apart in the source; their conditions may differ.

What was measured:
TgCEN1 [1] = test: Turbidimetry at 340 nm, TgCEN1 self-assembly; format: physicochemical, Toxoplasma gondii; conditions: increasing ANS concentrations, 1 mM CaCl2, 20 mM KCl, pH 7.5, 37°C
Procedure, shortened: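 Full-length protein (E. coli Rosetta) at 20 µM in 20 mM Tris–HCl, 20 mM KCl pH 7.5, 37°C, A340 recorded versus time. Run with 1 mM CaCl2, with 1 mM EGTA, or with EGTA added to Ca2+-saturated protein. Ca2+ series 5–2000 µM, read at 25 min versus metal/protein ratio. Also varied: temperature 4–45°C, protein 5–50 µM, KCl 0–150 mM, and 600 µM ANS.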

TgCEN1 [2] = test: DLS particle size of TgCEN1; format: physicochemical, Toxoplasma gondii; conditions: 600 µM ANS, 1 mM CaCl2, 20 mM Tris–HCl, 20 mM KCl pH 7.5, 37°C
N-TgCEN1 = test: DLS particle size of N-TgCEN1; format: physicochemical, Toxoplasma gondii; conditions: 600 µM ANS, 10 µM N-TgCEN1, 1 mM CaCl2
Procedure, shortened: (§1)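 Domains produced in E. coli Rosetta: N-domain residues 1–94 and C-domain 95–169. […] 10 µM protein in 20 mM Tris–HCl pH 7.5, 1 mM CaCl2, at selected KCl concentrations or with 600 µM ANS. Samples centrifuged at 21 000 g for ≥30 min; filtered buffers. Hydrodynamic diameter reported as number distribution (633 nm laser, 173°).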

C-TgCEN1 [3] = target: T1, C-TgCEN1 (Toxoplasma gondii, UniProt A0A125YHX7); test: DLS particle size of C-TgCEN1; format: physicochemical
Procedure, shortened: as §1

Δ21TgCEN1 [4] = target: T2, Δ21TgCEN1 (Toxoplasma gondii, UniProt A0A125YHX7); test: Turbidimetry at 340 nm, Δ21TgCEN1; format: physicochemical; conditions: 20 µM Δ21TgCEN1 + 50 µM N21, 1 mM CaCl2, 20 mM KCl pH 7.5, 37°C
T2 sequence (A0A125YHX7 22-169): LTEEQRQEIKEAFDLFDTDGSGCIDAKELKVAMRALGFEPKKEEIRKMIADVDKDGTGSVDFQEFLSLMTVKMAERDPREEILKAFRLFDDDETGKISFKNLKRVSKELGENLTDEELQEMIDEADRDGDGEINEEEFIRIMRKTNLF
Procedure, shortened: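 Construct lacking residues 1–21 (E. coli Rosetta) at 20 µM in 20 mM Tris–HCl, 20 mM KCl pH 7.5, 1 mM CaCl2, 37°C. A340 followed over time, before and after adding 50 µM synthetic N-terminal peptide (residues 1–21). Peptide alone with CaCl2 run as a control trace.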

Δ21TgCEN1 [5] = target: T2, Δ21TgCEN1; test: DLS particle size / count rate of Δ21TgCEN1; format: physicochemical; conditions: 50 µM N21, 1 mM CaCl2
Procedure, shortened: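 Recombinant tag-free Δ21TgCEN1 from E. coli Rosetta (Ni affinity, TEV cleavage). For DLS, 10 µM protein in 20 mM Tris–HCl, 20 mM KCl pH 7.5 with 1 mM CaCl2 at 37°C was spun at 21 000 g for ≥30 min, then measured before and after adding 50 µM N21 peptide. Diameter was reported as number distribution. In parallel, A340 turbidity of 20 µM protein was followed over time.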

[6] = Turbidimetry at 340 nm, N21 peptide alone; format: physicochemical; conditions: 1 mM CaCl2, 20 mM Tris–HCl, 20 mM KCl pH 7.5, 37°C, turbidity at 340 nm
Procedure, shortened: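 Synthetic N21 peptide (>90% HPLC purity, mass confirmed by ESI-MS) alone with 1 mM CaCl2 in 20 mM Tris–HCl, 20 mM KCl pH 7.5 at 37°C. Absorbance at 340 nm recorded over time in 1 cm quartz cuvettes.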

EoCEN = conditions: addition of XPC peptide; cited from earlier work
[7] = Far-UV CD of the substance alone; format: physicochemical; conditions: 20 µM, aqueous solution, 50 mM Tris–HCl, 150 mM KCl pH 7.5, 25°C
Procedure, shortened: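 Synthetic peptide (>90% HPLC purity, mass confirmed by ESI-MS), quantified by ε280 = 5500 M−1 cm−1, at 20 µM. Buffer: 50 mM Tris–HCl, 150 mM KCl pH 7.5, 0.5 mM DTT with 5 mM CaCl2 or EGTA. Spectra 200–250 nm, 0.1 cm cell, 25°C, average of five accumulations, buffer spectrum subtracted.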

C-TgCEN1 [8] = target: T1, C-TgCEN1; test: Turbidimetry at 340 nm, C-TgCEN1; format: physicochemical; conditions: 20 µM, 1 mM CaCl2, 20 mM KCl pH 7.5, 37°C
Procedure, shortened: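 Recombinant N-domain (1–94) or C-domain (95–169), Ni-affinity purified. A340 followed over time in a 1 cm cuvette. Standard conditions: 20 µM protein, 20 mM Tris–HCl, 20 mM KCl pH 7.5, 1 mM CaCl2, 37°C. Conditions also varied: CaCl2 0–2 mM, temperature 4–45°C, protein 5–50 µM, KCl 0–150 mM, or 600 µM ANS added.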

[9] = 600 µM ANS, 10 µM C-TgCEN1, 1 mM CaCl2

Question: Which results are given for `O=S(=O)(O)c1cccc2cccc(Nc3ccccc3)c12` [ANS, 1-anilino-8-naphthalenesulphonic acid, reference compound]?
Answer: TgCEN1 final turbidity at 340 nm with ANS (TgCEN1 [1]): decreased at increasing ANS concentrations; also recorded: only partially quenched the aggregation process; hydrodynamic diameter of TgCEN1 particles with ANS (TgCEN1 [2]): ~238 nm; effect of ANS on association of N-TgCEN1 (N-TgCEN1): no effect; diameter of new species of C-TgCEN1 with ANS (larger) (C-TgCEN1 [3]; [9]): 35 ± 1 nm; diameter of new species of C-TgCEN1 with ANS (smaller) (C-TgCEN1 [3]; [9]): 7.96 ± 0.01 nm

Question: Which results are given for 1-MHSRKGASSLPRGRGAGKKTE-21 [N21]?
Answer: Δ21TgCEN1 light scattering at 340 nm with N21 (Δ21TgCEN1 [4]): an increase in the light scattering at 340 nm; DLS count rate of Δ21TgCEN1 with N21 (Δ21TgCEN1 [5]): increase; Ca^2+-induced aggregation of peptide alone [6]: did not aggregate upon addition of Ca^2+ in solution

Question: With “XPC peptide: XPC peptide added to centrin from Euplotes octocarinatus (EoCEN), cited ref 43 (NWKLLAKGLLIRERLKR)” as the compound, how does the “effect on protein aggregates” value (EoCEN) read?
Answer: The value was “dissociation of protein aggregates”.

Question: With “C-TgCEN1: C-terminal domain of TgCEN1, 95–169 aa” as the compound, how does the “far-UV CD conformation alone” value [7] read?
Answer: Its value is “well-folded”.

Question: And the “turbidity at 340 nm” value (C-TgCEN1 [8])?
Answer: The value was “no turbidity changes at 340 nm”.

Question: What about the particle diameter (C-TgCEN1 [3]; 10 µM, 1 mM CaCl2, 20 mM Tris–HCl, 20 mM KCl pH 7.5) of the same compound?
Answer: The particle diameter was 311 ± 1 nm.

Question: What about the “DLS profile vs salt” value (C-TgCEN1 [3]; 10 µM, selected KCl concentrations, 1 mM CaCl2) of the same compound?
Answer: The value was “only small changes in the DLS profiles”.
